Assay outcomes (PubChem BioAssay)
Rows were chosen to be rich in hits. Some 4.8% of all compounds tested hit in one or more screens of this group.
GRIN3A LBD mod = binders of NR3A ligand-binding domain, primary screen, biophysical, differential scanning fluorimetry, uHTS; Glutamate receptor ionotropic, NMDA 3A (GRIN3A) ligand-binding domain; actives 2.5% (n = 340,000); NR3A LBD differential scanning fluorimetry, Tm shift; 0% = protein alone, 100% = glycine-bound protein; Tm shift relative to glycine control, % at 25 µM;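 active = melting temperature shift of at least 10% of the positive control shift, at one fixed dose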
UCH37 DUB inh = inhibitors of human UCH37 deubiquitinase, primary screen, biochemical, Ub-AMC cleavage, fluorescence. AID 588478, 2011. inhibition, % (no concentration beside the values). purified proteasome/UCH37. Ubiquitin carboxyl-terminal hydrolase isozyme L5 (Homo sapiens), Q9Y5K5. actives 0.33% (n = 330,000);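 active = mean inhibition over replicate wells above about 20%, limit read from the data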
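Test system – human UCH37 enzyme supplied as purified proteasome complex · Incubation – 30 min preincubation with enzyme, 25 min cleavage at room temperature · Detection – AMC fluorescence from Ub-AMC cleavage, excitation 355 nm, emission 460 nm · Benchmarks – no-proteasome wells (full inhibition) and compound-free wells (no inhibition)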
PAFAH1B3 FP inh = PAFAH1B3 enzyme inhibitors, primary screen, biochemical, fluorescence polarization, human. Platelet-activating factor acetylhydrolase IB subunit alpha1 (Homo sapiens), Q15102. recombinant PAFAH1B3, FP-rhodamine probe. AID 492972, 2010. actives 0.28% (n = 340,000). inhibition, % at 3.39 µM;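 active = inhibition above the screen-wide average of all tested compounds plus 3 SD, cut at about 25% in these data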
PAFAH2 inh = PAFAH2 enzyme inhibitors, primary screen, biochemical, fluorescence polarization, human; Platelet-activating factor acetylhydrolase 2, cytoplasmic (Homo sapiens), Q99487; recombinant PAFAH2, FP-rhodamine activity probe; inhibition, % at 3.39 µM; actives 0.99% (n = 340,000); AID 492956, 2010;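 active = inhibition above the mean over all tested compounds plus 3 SD, cut at about 30% in these data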;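 note: inhibitors block probe labeling of enzyme so polarization drops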
pPAFAH inh = pPAFAH enzyme inhibitors, primary screen, biochemical, fluorescence polarization, human; inhibition, % at 3.39 µM; actives 1.5% (n = 330,000); recombinant pPAFAH, FP-rhodamine probe fluorescence polarization; Platelet-activating factor acetylhydrolase (Homo sapiens), Q13093;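 active = inhibition above the mean inhibition across the screen plus 3 SD, cut at about 25% in these data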;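 note: inhibitors block binding of the rhodamine activity-based probe so polarization drops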
Target sequence (Q13093 whole entry, looked up): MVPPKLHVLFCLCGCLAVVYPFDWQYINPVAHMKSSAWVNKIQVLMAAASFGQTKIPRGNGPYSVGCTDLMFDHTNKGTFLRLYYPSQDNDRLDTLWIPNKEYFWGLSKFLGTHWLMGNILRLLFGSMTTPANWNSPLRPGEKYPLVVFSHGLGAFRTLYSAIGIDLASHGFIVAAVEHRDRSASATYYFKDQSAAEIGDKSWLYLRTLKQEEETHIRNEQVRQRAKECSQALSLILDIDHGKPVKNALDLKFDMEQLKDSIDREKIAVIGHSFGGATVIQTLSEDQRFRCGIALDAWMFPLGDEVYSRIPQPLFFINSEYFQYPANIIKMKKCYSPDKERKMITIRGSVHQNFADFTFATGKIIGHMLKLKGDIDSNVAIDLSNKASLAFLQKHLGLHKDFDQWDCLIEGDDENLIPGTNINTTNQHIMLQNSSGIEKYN
PAFAH1B2 inh = PAFAH1B2 enzyme inhibitors, primary screen, biochemical, fluorescence polarization, human; inhibition, % at 3.39 µM; recombinant PAFAH1B2, FP-rhodamine activity probe; actives 1.2% (n = 340,000);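 active = inhibition above the mean of all tested compounds plus 3 SD, cut at about 24% in these data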
UCH37 reconfirm = retest of human UCH37 deubiquitinase inhibitors, confirmation, biochemical, Ub-AMC cleavage rate, fluorescence. shares compounds with UCH37 DUB inh. Proteasome-bound UCH37. inhibition, % at 20 µM. actives 27% (n = 480). AID 624100, 2012;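 active = average inhibition over replicates above about 50%, so the earlier screening hit is confirmed, limit read from the data; inactive = the rest, counted as false positives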;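 note: based on cleavage rate fitted by regression over a 30 min kinetic read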
Each line names hits and unclear results; the compound was inactive in the other large screens (follow-up assays come after a bar, where shown).

CC(=NNC(=O)COc1ccc(C(C)(C)C)cc1)c1ccccc1	none (no result: GRIN3A LBD mod, PAFAH1B3 FP inh, PAFAH2 inh, pPAFAH inh, PAFAH1B2 inh)
COc1ccc(C=NNC(=O)Nc2nonc2N)cc1	none (no result: GRIN3A LBD mod, PAFAH1B3 FP inh, PAFAH2 inh, pPAFAH inh, PAFAH1B2 inh)
COc1ccc(-c2nn(-c3ccccc3)cc2C=NNc2ccc3ccccc3n2)cc1OC	none (no result: GRIN3A LBD mod, PAFAH1B3 FP inh, PAFAH2 inh, pPAFAH inh, PAFAH1B2 inh)
CN(C)c1ccc(C=NNC(=O)CCc2c[nH]c3ccccc23)cc1	none (no result: GRIN3A LBD mod, PAFAH1B3 FP inh, PAFAH2 inh, pPAFAH inh, PAFAH1B2 inh)
COC(=O)c1cccc(-c2ccc(C(c3c(C)[nH][nH]c3=O)c3c(C)[nH][nH]c3=O)o2)c1	UCH37 DUB inh 39.9 | UCH37 reconfirm 57.4
CN1CCN(C2=CC3=CC(=C(C#N)C#N)CCC3CC2)CC1 (centres undefined)	UCH37 DUB inh 26.0 (no result: pPAFAH inh) | UCH37 reconfirm inactive
CC(C)=C(C#N)c1nc2ccccc2s1	none
Cc1[nH][nH]c(=O)c1C(c1ccc(-c2ccc(Cl)c(C(=O)O)c2)o1)c1c(C)[nH][nH]c1=O	UCH37 DUB inh 30.1 (no result: pPAFAH inh) | UCH37 reconfirm inactive
COc1cc(C=NNC(=O)COc2ccc(-n3cnnn3)cc2)ccc1OCC(N)=O	none (no result: GRIN3A LBD mod, PAFAH1B3 FP inh, PAFAH2 inh, pPAFAH inh, PAFAH1B2 inh)
CCCCNC(=O)c1onc(CSc2ccc(Cl)cc2)c1C(=O)NCCCC	UCH37 DUB inh 35.6 | UCH37 reconfirm inactive
CCOc1ccc(/C=C2/SC(=S)N(C(C(=O)O)c3ccccc3)C2=O)cc1OCC (centres undefined)	UCH37 DUB inh 51.1 (no result: pPAFAH inh) | UCH37 reconfirm inactive
CCOC(C)=Nn1c2nc3ccccc3nc2c2c(=O)n(Cc3ccccc3Cl)c(C)nc21	none (no result: GRIN3A LBD mod, PAFAH1B3 FP inh, PAFAH2 inh, pPAFAH inh, PAFAH1B2 inh)
Cc1ccccc1OCC(=O)ON=C(N)Cc1ccc(Cl)cc1	UCH37 DUB inh 44.1 (no result: GRIN3A LBD mod, PAFAH1B3 FP inh, PAFAH2 inh, pPAFAH inh, PAFAH1B2 inh) | UCH37 reconfirm inactive
COC(=O)c1cc(NC(=O)c2ccccc2)c(=O)oc1CC=NOCc1ccc(Cl)cc1Cl	none (no result: GRIN3A LBD mod, PAFAH1B3 FP inh, PAFAH2 inh, pPAFAH inh, PAFAH1B2 inh)
CC(=O)Nc1nc(SCC(=O)NCc2ccc(F)cc2)[nH]c(=O)c1NC(=O)c1cccs1	UCH37 DUB inh 42.9 | UCH37 reconfirm inactive
COc1ccc(C(=O)NC(=S)NNC(=O)c2ccco2)cc1	none
C(/C=C/c1ccccc1)=NNc1nc2ccccc2s1	none (no result: GRIN3A LBD mod, PAFAH1B3 FP inh, PAFAH2 inh, pPAFAH inh, PAFAH1B2 inh)
O=C(CSC(=S)N1CCCCC1)c1ccccc1	UCH37 DUB inh 39.2 | UCH37 reconfirm inactive
Cn1cc(/C=C/c2cc[n+](C)cc2)c2cc(F)ccc21	UCH37 DUB inh 28.0 | UCH37 reconfirm inactive
Nc1nnn(CC(=O)NN=Cc2cccc(Cl)c2)n1	none (no result: GRIN3A LBD mod, PAFAH1B3 FP inh, PAFAH2 inh, pPAFAH inh, PAFAH1B2 inh)
Cc1ccc(S(=O)(=O)N2CCOCC2)cc1NN=C(C#N)c1nc2ccccc2[nH]1	none (no result: GRIN3A LBD mod, PAFAH1B3 FP inh, PAFAH2 inh, pPAFAH inh, PAFAH1B2 inh)
CC(=NNC(=O)c1ccccc1O)c1cccc(NC(=O)c2ccccc2)c1	none (no result: GRIN3A LBD mod, PAFAH1B3 FP inh, PAFAH2 inh, pPAFAH inh, PAFAH1B2 inh)
CCOc1cc(C=NNC(=O)NN(C)c2ncc(C(F)(F)F)cc2Cl)ccc1O	none (no result: GRIN3A LBD mod, PAFAH1B3 FP inh, PAFAH2 inh, pPAFAH inh, PAFAH1B2 inh)
Cc1ccc(NC(=O)CN2C(=O)S/C(=C/c3ccc(O)c([N+](=O)[O-])c3)C2=O)cc1C	UCH37 DUB inh 28.2 (no result: pPAFAH inh) | UCH37 reconfirm inactive
COc1ccc([C@H]2CC(=O)C=C(c3ccc(-c4ccccc4)c(F)c3)C2)cc1OC	UCH37 DUB inh 41.0 | UCH37 reconfirm inactive
CCN1/C(=C/c2ccc3cc(C)ccc3[n+]2CC)Sc2ccccc21	UCH37 DUB inh 36.0 | UCH37 reconfirm inactive
COc1cc(C2C(C(=O)c3ccc(C)o3)=C(O)C(=O)N2c2cc(C)on2)ccc1O (centres undefined)	UCH37 DUB inh 46.4 | UCH37 reconfirm inactive
CCn1nc(C)c(C=NNC(=O)Cn2nccc2C)c1C	none (no result: GRIN3A LBD mod, PAFAH1B3 FP inh, PAFAH2 inh, pPAFAH inh, PAFAH1B2 inh)
Nn1c(SCC(=O)N2CCCC2=O)nnc1-c1cccs1	none
Nc1nonc1NN=Cc1ccccc1	none (no result: GRIN3A LBD mod, PAFAH1B3 FP inh, PAFAH2 inh, pPAFAH inh, PAFAH1B2 inh)
